ChEMBL document CHEMBL1137728, “Synthesis of novel thiazolone-based compounds containing pyrazoline moiety and evaluation of their anticancer activity” (2009)

Columns and labels:
Type in all cases: functional
MOLT-4 = test: Anticancer activity against human MOLT4 cells assessed as cell growth at 10 uM after 48 hrs by SRB assay; details: MOLT-4, 48 h, read-out: Activity
Procedure, shortened: (§1)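 US NCI one-dose screen across about 60 human tumour cell lines. A single concentration of 10^-5 M was applied with 48 h continuous exposure. The end point was sulforhodamine B protein staining, read spectrophotometrically. Results are given as percent growth of treated cells relative to untreated controls.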

[1] = Anticancer activity against human NCI60 cells assessed as cell growth at 10 uM after 48 hrs by SRB assay; details: NCI60, 48 h, read-out: Activity; procedure, shortened: as §1
CCRF-CEM [2] = test: Anticancer activity against human CCRF-CEM cells assessed as cell growth at 10 uM after 48 hrs by SRB assay; details: read-out: Activity; procedure, shortened: as §1
HL-60(TB) = test: Anticancer activity against human HL-60(TB) cells assessed as cell growth at 10 uM after 48 hrs by SRB assay; details: HL-60, 48 h, read-out: Activity
Procedure, shortened: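 Single-dose NCI-60 screen: 10^-5 M added to culture, 48 h incubation; endpoint by sulforhodamine B protein staining read spectrophotometrically; reported as percent growth of treated cells versus untreated control cells.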

HCT-15 = test: Growth inhibition of human HCT15 cells after 48 hrs by SRB assay; details: HCT-15, 48 h
Procedure, shortened: (§2)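 NCI five-dose screen across about 60 human tumour cell lines, at 10-fold dilutions from 10^-4 to 10^-8 M with 48 h continuous exposure, read by SRB. Percent growth used time-zero, untreated control and treated absorbances. GI50 was the concentration giving 50% lower net protein increase than controls. Values beyond the tested range were reported as more or less than the maximum or minimum concentration.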

KM12 = test: Growth inhibition of human KM12 cells after 48 hrs by SRB assay; details: KM12, 48 h; procedure, shortened: as §2
U-251 = test: Growth inhibition of human U251 cells after 48 hrs by SRB assay; details: U-251, 48 h; procedure, shortened: as §2
UACC-62 = test: Growth inhibition of human UACC62 cells after 48 hrs by SRB assay; details: UACC-62, 48 h; procedure, shortened: as §2
IGROV-1 = test: Growth inhibition of human IGROV1 cells after 48 hrs by SRB assay; details: IGROV-1, 48 h; procedure, shortened: as §2
786-0 = test: Growth inhibition of human 786-0 cells after 48 hrs by SRB assay; details: 786-0, 48 h; procedure, shortened: as §2
SN12C = test: Growth inhibition of human SN12C cells after 48 hrs by SRB assay; procedure, shortened: as §2
NCI/ADR-RES = test: Growth inhibition of human NCI/ADR-RES cells after 48 hrs by SRB assay; procedure, shortened: as §2
CCRF-CEM [3] = test: Growth inhibition of human CCRF-CEM cells after 48 hrs by SRB assay; procedure, shortened: as §2
[4] = Growth inhibition of human […] cells after 48 hrs by SRB assay; procedure, shortened: as §2
HOP-62 = test: Growth inhibition of human HOP62 cells after 48 hrs by SRB assay; details: HOP-62, 48 h; procedure, shortened: as §2
HOP-92 = test: Growth inhibition of human HOP92 cells after 48 hrs by SRB assay; details: HOP-92, 48 h; procedure, shortened: as §2

**Q.** Which results are given for O=C1CSC(N2N=C(c3ccccc3)CC2c2ccccc2O)=N1 (centres undefined)?
**A.** growth at 10 µM (MOLT-4): -61.5%; growth at 10 µM [1]: 101%

**Q.** Which growth at 10 µM [1] does the source give for O=C1N=C(N2N=C(c3ccccc3)CC2c2ccccc2O)S/C1=C\c1ccc(Cl)cc1 (centres undefined) here?
**A.** 98.3%

**Q.** And the growth at 10 µM (CCRF-CEM [2])?
**A.** -25%

**Q.** For O=C1N=C(N2N=C(c3ccccc3)CC2c2ccccc2O)S/C1=C\c1cccc(Br)c1 (centres undefined), which growth at 10 µM [1] is on record?
**A.** 88.6%

**Q.** What about the growth at 10 µM (HL-60(TB)) of the same compound?
**A.** -54%

**Q.** With O=C1N=C(N2N=C(c3ccccc3)CC2c2ccccc2O)/C(=C/c2ccccc2)S1 (centres undefined) as the compound, how does the GI50 (HCT-15) read?
**A.** 1510 nM

**Q.** And the TGI (HCT-15; read-out: pTGI (converted))?
**A.** 2950 nM

**Q.** And the GI50 (KM12)?
**A.** 1620 nM

**Q.** And the TGI (KM12; read-out: pTGI (converted))?
**A.** 4470 nM

**Q.** And the GI50 (U-251)?
**A.** 1550 nM

**Q.** What about the TGI (U-251; read-out: pTGI (converted)) of the same compound?
**A.** 2880 nM

**Q.** What about the GI50 (UACC-62) of the same compound?
**A.** 1620 nM

**Q.** What about the TGI (UACC-62; read-out: pTGI (converted)) of the same compound?
**A.** 2950 nM

**Q.** What about the GI50 (IGROV-1) of the same compound?
**A.** 2000 nM

**Q.** What about the TGI (IGROV-1; read-out: pTGI (converted)) of the same compound?
**A.** 4470 nM

**Q.** What about the GI50 (786-0) of the same compound?
**A.** 1820 nM

**Q.** And the TGI (786-0; read-out: pTGI (converted))?
**A.** 3890 nM

**Q.** And the GI50 (SN12C)?
**A.** 1700 nM

**Q.** What about the TGI (SN12C; read-out: pTGI (converted)) of the same compound?
**A.** 3090 nM

**Q.** What about the GI50 (NCI/ADR-RES) of the same compound?
**A.** 1820 nM

**Q.** And the GI50 (CCRF-CEM [3])?
**A.** 1910 nM

**Q.** And the TGI (CCRF-CEM [3]; read-out: pTGI (converted))?
**A.** 4570 nM

**Q.** And the GI50 [4]?
**A.** 1550 nM

**Q.** And the TGI ([4]; read-out: pTGI (converted))?
**A.** 3240 nM

**Q.** What about the GI50 (HOP-62) of the same compound?
**A.** 1620 nM

**Q.** And the TGI (HOP-62; read-out: pTGI (converted))?
**A.** 3470 nM

**Q.** And the GI50 (HOP-92)?
**A.** 1550 nM

**Q.** And the TGI (HOP-92; read-out: pTGI (converted))?
**A.** 4470 nM
